pIC50: −log10 of the molar value.
Key:
A549 = experiment: Antiproliferative activity against human A549 cells after 48 hrs by MTT assay; format: functional, cell-based; settings: A549, 48 h
Summary of the method: (§1)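 Cells seeded at 3×10³/well and grown 24 h, then exposed 48 h to six final concentrations, twofold steps down from 30. MTT (5 mg/mL) was added for 2–4 h at 37 °C. Supernatant was removed, formazan dissolved in DMSO, and OD read at 570 nm. Results are given as IC50, or as percent inhibition where IC50 exceeds the top concentration. At least three runs.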

CT26 = experiment: Antiproliferative activity against mouse CT26 cells after 48 hrs by MTT assay; format: functional, cell-based; settings: CT26, 48 h; summary of the method: as §1
MCF7 = experiment: Antiproliferative activity against human MCF7 cells after 48 hrs by MTT assay; format: functional, cell-based; settings: MCF7, 48 h; summary of the method: as §1
BGC-823 = experiment: Antiproliferative activity against human BGC823 cells after 48 hrs by MTT assay; format: functional, cell-based; settings: BGC-823, 48 h; summary of the method: as §1
A2780/Taxol = experiment: Antiproliferative activity against human A2780T cells at 30 uM after 48 hrs by MTT assay relative to control; format: functional; summary of the method: as §1
HCT-116 = experiment: Antiproliferative activity against human HCT116 cells after 48 hrs by MTT assay; format: functional, cell-based; settings: HCT-116, 48 h; summary of the method: as §1
NCI-H1299 = experiment: Antiproliferative activity against human NCI-H1299 cells after 48 hrs by MTT assay; format: functional, cell-based; settings: NCI-H1299, 48 h; summary of the method: as §1
NCI-H1975 = experiment: Antiproliferative activity against human NCI-H1975 cells after 48 hrs by MTT assay; format: functional, cell-based; settings: NCI-H1975, 48 h; summary of the method: as §1
A2780S [1] = experiment: Antiproliferative activity against human A2780S cells at 30 uM after 48 hrs by MTT assay relative to control; format: functional; summary of the method: as §1
A2780S [2] = experiment: Antiproliferative activity against human A2780S cells after 48 hrs by MTT assay; format: functional, cell-based; summary of the method: as §1

Row | Compound | pIC50 (A549) | pIC50 (CT26) | pIC50 (MCF7) | pIC50 (BGC-823) | pIC50 (HCT-116) | pIC50 (NCI-H1299) | pIC50 (NCI-H1975) | pIC50 (A2780S [2]) | inhibition at 30 µM (A2780/Taxol) | inhibition at 30 µM (A2780S [1])
1 | Cc1ccc2c(c1)[C@@H]1[C@H](C=C(C=O)[C@@H](C)[C@]13C(=O)Nc1ccccc13)[C@@H](C)O2 | < 4.52 | < 4.52 | < 4.52 | < 4.52 | < 4.52 | < 4.52 | < 4.52 | – | 10.4% | 28.2%
2 | C[C@@H]1C(C=O)=C[C@H]2[C@@H](c3cc(F)ccc3O[C@@H]2C)[C@@]12C(=O)Nc1ccccc12 | < 4.52 | < 4.52 | < 4.52 | < 4.52 | < 4.52 | < 4.52 | < 4.52 | – | 2.6% | 22.7%
3 | Cc1ccc2c(c1)[C@]1(C(=O)N2)[C@H](C)C(C=O)=C[C@H]2[C@H]1c1ccccc1O[C@@H]2C | < 4.52 | < 4.52 | < 4.52 | < 4.52 | < 4.52 | < 4.52 | < 4.52 | – | 7.1% | 12.8%
4 | C[C@@H]1C(C=O)=C[C@H]2[C@@H](c3ccccc3O[C@@H]2C)[C@@]12C(=O)N(c1ccccc1)c1ccccc12 | < 4.52 | < 4.52 | < 4.52 | 4.59 | < 4.52 | 4.52 | < 4.52 | 4.72 | 40.6% | –
5 | CCC[C@@H]1C(C=O)=C[C@H]2[C@@H](c3ccccc3O[C@@H]2CCC)[C@@]12C(=O)Nc1ccccc12 | < 4.52 | < 4.52 | < 4.52 | < 4.52 | < 4.52 | < 4.52 | < 4.52 | 4.59 | 33.1% | –
6 | C[C@@H]1C(C=O)=C[C@H]2[C@@H](c3ccccc3O[C@@H]2C)[C@@]12C(=O)N(C)c1ccccc12 | < 4.52 | < 4.52 | < 4.52 | < 4.52 | < 4.52 | < 4.52 | < 4.52 | – | 4.5% | 26.3%
7 | COc1ccc2c(c1)O[C@H](C)[C@H]1C=C(C=O)[C@@H](C)[C@]3(C(=O)Nc4ccccc43)[C@H]21 | < 4.52 | < 4.52 | < 4.52 | < 4.52 | < 4.52 | < 4.52 | < 4.52 | – | 3.9% | 9.3%
8 | C[C@@H]1C(C=O)=C[C@H]2[C@@H](c3ccccc3O[C@@H]2C)[C@@]12C(=O)Nc1ccccc12 | < 4.52 | < 4.52 | < 4.52 | < 4.52 | < 4.52 | < 4.52 | < 4.52 | – | 17.3% | 23.5%

More lines, main results first:

Row | pIC50 (A549) | pIC50 (CT26) | pIC50 (MCF7) | pIC50 (BGC-823) | pIC50 (HCT-116) | pIC50 (NCI-H1299) | pIC50 (NCI-H1975) | pIC50 (A2780S [2]) | Compound | inhibition at 30 µM (A2780/Taxol) | inhibition at 30 µM (A2780S [1])
9 | < 4.52 | < 4.52 | < 4.52 | < 4.52 | < 4.52 | < 4.52 | < 4.52 | – | C[C@@H]1C(C=O)=C[C@H]2[C@@H](c3ccccc3OC2(C)C)[C@@]12C(=O)Nc1ccccc12 | 3.8% | 14.4%
10 | < 4.52 | < 4.52 | < 4.52 | < 4.52 | < 4.52 | < 4.52 | < 4.52 | – | CC[C@@H]1C(C=O)=C[C@H]2[C@@H](c3ccccc3O[C@@H]2CC)[C@@]12C(=O)Nc1ccccc12 | 9% | 34.1%
11 | < 4.52 | < 4.52 | < 4.52 | < 4.52 | < 4.52 | < 4.52 | < 4.52 | – | C[C@@H]1C(C=O)=C[C@H]2[C@@H](c3cc(Cl)ccc3O[C@@H]2C)[C@@]12C(=O)Nc1ccccc12 | 5.8% | 16.5%
12 | < 4.52 | < 4.52 | < 4.52 | < 4.52 | < 4.52 | < 4.52 | < 4.52 | – | C[C@@H]1C(C=O)=C[C@H]2[C@@H](c3cccc(F)c3O[C@@H]2C)[C@@]12C(=O)Nc1ccccc12 | 5.7% | 22.2%
13 | < 4.52 | < 4.52 | < 4.52 | < 4.52 | < 4.52 | < 4.52 | < 4.52 | 4.71 | C[C@@H]1C(C=O)=C[C@H]2[C@@H](c3ccccc3O[C@@H]2C)[C@@]12C(=O)Nc1cc(Cl)ccc12 | 13.1% | –
14 | < 4.52 | 4.57 | < 4.52 | < 4.52 | 4.59 | < 4.52 | < 4.52 | 4.67 | O=CC1=C[C@@H]2COc3ccccc3[C@H]2C2(C1)C(=O)Nc1ccccc12 (some centres not stated) | 25% | –
15 | < 4.52 | < 4.52 | < 4.52 | < 4.52 | < 4.52 | < 4.52 | < 4.52 | – | C[C@@H]1C(C=O)=C[C@H]2[C@@H](c3ccccc3N[C@@H]2C)[C@@]12C(=O)Nc1ccccc12 | 15.2% | 47.2%
16 | < 4.52 | < 4.52 | < 4.52 | < 4.52 | < 4.52 | < 4.52 | < 4.52 | – | C[C@@H]1C(C=O)=C[C@H]2[C@@H](c3cc(Br)ccc3O[C@@H]2C)[C@@]12C(=O)Nc1ccccc12 | 2.3% | 35.9%
17 | < 4.52 | < 4.52 | < 4.52 | < 4.52 | < 4.52 | < 4.52 | < 4.52 | – | C[C@@H]1C(C=O)=C[C@H]2[C@@H](c3ccccc3O[C@@H]2C)[C@@]12C(=O)Nc1ccc(F)cc12 | 4.4% | 14.5%
18 | < 4.52 | < 4.52 | < 4.52 | < 4.52 | < 4.52 | < 4.52 | < 4.52 | – | C[C@@H]1C(C=O)=C[C@H]2[C@@H](c3cc([N+](=O)[O-])ccc3O[C@@H]2C)[C@@]12C(=O)Nc1ccccc12 | 0.2% | 25.2%
